In ChEMBL document CHEMBL1140080, “Adamantyl-substituted retinoid-derived molecules that interact with the orphan nuclear receptor small heterodimer partner: effects of replacing the 1-adamantyl or hydroxyl group on inhibition of cancer cell growth, induction of cancer cell apoptosis, and inhibition of SRC homology 2 …” (J Med Chem, 2008):

Assays:
[1] = Growth inhibition of HMVE cells at 0.5 uM after 72 hrs by alamar blue method; format: cell-based; settings: human; for inhibition at 72 h, 0.5 µM: HMVE cells, read-out: GI
[2] = Induction of apoptosis in human HL60R cells at 1.0 uM after 24 hrs by acridine orange staining; format: functional
In short: (§1)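 KG-1, HL-60R (24 h) or MDA-MB-231 (96 h) cells in 5% FBS medium attached overnight, then were treated with analogue in Me2SO or vehicle (final 0.1% Me2SO). Apoptotic cells were scored by acridine orange staining on at least three replicates. Tested concentrations were 0.1–5.0 μM, plus 25 μM for KG-1.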

[3] = Induction of apoptosis in human HL60R cells at 0.1 uM after 24 hrs by acridine orange staining; format: functional; in short: as §1
[4] = Growth inhibition of HMVE cells after 72 hrs by alamar blue method; format: cell-based; settings: Homo sapiens
[5] = system: MDA-MB-231; experiment: Induction of apoptosis in human MDA-MB-231 cells at 1.0 uM after 96 hrs by acridine orange staining; format: functional; in short: as §1
[6] = system: MDA-MB-231; experiment: Induction of apoptosis in human MDA-MB-231 cells at 2.0 uM after 96 hrs by acridine orange staining; format: functional; in short: as §1
[7] = system: DU-145; experiment: Antiproliferative activity against human DU145 cells at 5 uM after 72 hrs by MTT assay; format: functional; settings: DU-145, 72 h
In short: (§2)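 Cells attached for 24 h, then exposed 72 h to analogue in Me2SO or Me2SO alone (final Me2SO 0.1%), with media and compound renewed after 48 h. Viable cells were measured by MTS tetrazolium reduction in three replicates. Top concentration tested per compound was 2.5, 5, 10, 20 or 100 μM.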

[8] = system: MDA-MB-231; experiment: Antiproliferative activity against human MDA-MB-231 cells at 5 uM after 72 hrs by MTT assay; format: functional; settings: MDA-MB-231, 72 h; in short: as §2
[9] = molecular target: T1, Nuclear receptor subfamily 0 group B member 2 (Homo sapiens) (UniProt Q15466); experiment: Displacement of [5,5'-3H2]AHPN from human recombinant GST-SHP at 50 uM by liquid scintillation counting relative to 3-Cl-AHPC
T1 sequence (whole entry): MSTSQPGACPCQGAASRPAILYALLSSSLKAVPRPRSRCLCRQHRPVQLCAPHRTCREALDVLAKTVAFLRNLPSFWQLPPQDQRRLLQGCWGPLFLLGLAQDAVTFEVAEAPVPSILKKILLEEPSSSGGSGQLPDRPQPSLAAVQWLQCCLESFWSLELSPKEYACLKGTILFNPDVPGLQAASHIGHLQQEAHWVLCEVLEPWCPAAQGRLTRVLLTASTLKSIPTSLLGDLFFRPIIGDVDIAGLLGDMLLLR
In short: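 Recombinant GST–human SHP was bound to glutathione–Sepharose beads and incubated 2 h with 5 nM [5,5′-3H2]AHPN with or without competitor (1.0, 5.0 or 50 μM). Beads were washed twice and counted. Displacement was expressed relative to 50 μM 3-Cl-AHPC set as 100%.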

[10] = Antiproliferative activity against human KG1 AML cells at 5 uM after 48 hrs by MTT assay; format: functional; settings: in the assay text read “by hemocytometer cell counting” for “by MTT assay”
In short: (§3)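 KG-1 cells in 5% FBS medium attached overnight, then treated 48 h with analogue in Me2SO or Me2SO alone (final 0.1%). Cells were harvested and counted by hemocytometer in triplicate wells. Highest concentration evaluated was 5 μM.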

[11] = system: DU-145; experiment: Antiproliferative activity against human DU145 cells after 72 hrs by MTT assay; format: functional, cell-based; settings: DU-145, 72 h; in short: as §2
[12] = Antiproliferative activity against human H292 cells at 5 uM after 72 hrs by MTT assay; format: functional; settings: NCI-H292, 72 h; in short: as §2
[13] = molecular target: T2, Tyrosine-protein phosphatase non-receptor type 11 (Homo sapiens, UniProt Q06124); experiment: Inhibition of SHP2 overexpressed in human KG1 cells; format: cell-based, KG-1
T2 sequence (Q06124 whole entry): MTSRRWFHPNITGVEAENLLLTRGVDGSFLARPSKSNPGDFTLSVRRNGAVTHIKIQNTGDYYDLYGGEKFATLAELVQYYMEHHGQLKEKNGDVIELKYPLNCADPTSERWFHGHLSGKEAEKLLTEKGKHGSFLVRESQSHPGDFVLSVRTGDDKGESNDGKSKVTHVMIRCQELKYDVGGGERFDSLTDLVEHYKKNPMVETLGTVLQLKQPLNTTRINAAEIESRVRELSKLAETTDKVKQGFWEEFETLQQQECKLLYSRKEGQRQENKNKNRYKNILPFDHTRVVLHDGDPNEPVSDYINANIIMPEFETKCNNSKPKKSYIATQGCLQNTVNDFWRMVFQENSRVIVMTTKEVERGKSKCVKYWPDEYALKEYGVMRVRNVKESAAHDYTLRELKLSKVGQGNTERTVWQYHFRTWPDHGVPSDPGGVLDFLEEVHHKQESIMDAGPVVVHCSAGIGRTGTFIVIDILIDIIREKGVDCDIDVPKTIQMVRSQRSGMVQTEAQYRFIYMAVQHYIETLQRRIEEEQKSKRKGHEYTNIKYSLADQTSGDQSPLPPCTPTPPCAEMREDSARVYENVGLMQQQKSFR
In short: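 Shp-2 PTP activity was measured as hydrolysis of the fluorogenic substrate 6,8-difluoro-4-methylumbelliferyl phosphate in the presence of analogue in Me2SO or Me2SO alone (final concentration 5%).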

[14] = system: KG-1; experiment: Induction of apoptosis in human KG1 cells at 1.0 uM […] by acridine orange staining; format: functional
[15] = Antiproliferative activity against human H292 cells after 72 hrs by MTT assay; format: functional, cell-based; settings: NCI-H292, 72 h; in short: as §2
[16] = system: KG-1; experiment: Induction of apoptosis in human KG1 cells at 5.0 uM […] by acridine orange staining; format: functional
[17] = Antiproliferative activity against human KG1 AML cells after 48 hrs by MTT assay; format: functional, cell-based; settings: in the assay text read “by hemocytometer cell counting” for “by MTT assay”; in short: as §3
[18] = system: MDA-MB-231; experiment: Antiproliferative activity against human MDA-MB-231 cells after 72 hrs by MTT assay; format: functional, cell-based; settings: MDA-MB-231, 72 h; in short: as §2
[19] = system: KG-1; experiment: Induction of apoptosis in human KG1 cells after 48 hrs by acridine orange staining; format: functional, cell-based; settings: KG-1, 48 h

Row | Structure (SMILES) | inhibition at 72 h, 0.5 µM [1] | Activity [2] | Activity [3] | IC50 [4] | Activity [5] | further results
1 | CC1=C(/C=C/C(C)=C/C=C/C(C)=C/C(=O)O)C(C)(C)CCC1 [TRETINOIN] | 10% | 0% | 0% | > 0.5 µM | 0% | Activity [6]: 0%
2 | CC(C)(C)c1cc(-c2ccc3cc(C(=O)O)ccc3c2)ccc1O | 10% |  |  | > 0.5 µM |  | 
3 | Cc1c(-c2ccc(O)c(-c3ccc4c(c3)C(C)(C)CCC4(C)C)c2)ccc2cc(C(=O)O)ccc12 | 60% | 0% | 0% | 0.6 µM |  | 
4 | COc1cc(-c2ccc3cc(C(=O)O)ccc3c2)cc(C23CC4CC(CC(C4)C2)C3)c1 |  |  |  |  | 20% | 
5 | CC(c1cc(-c2ccc3cc(C(=O)O)ccc3c2)ccc1O)C12CC3CC(CC(C3)C1)C2 (centres undefined) | 30% | 0% |  | > 0.5 µM |  | 
6 | CC1(C)CCC(C)(C)c2cc(-c3cc(-c4ccc(/C=C/C(=O)O)cc4)ccc3O)ccc21 |  | 0% |  |  |  | 
7 | COc1cc(-c2ccc3cc(C(=O)O)ccc3c2C)ccc1O |  | 7% | -4% |  | 5% | Activity [6]: 7%
8 | O=C(O)c1ccc2c(Cl)c(-c3ccc(O)c(C45CC6CC(CC(C6)C4)C5)c3)ccc2c1 | 45% | 94% | 62% | > 0.5 µM | 21% | Activity [6]: 41%
9 | O=C(O)c1ccc2cc(-c3ccc(O)c(C45CC6CC(CC(C6)C4)C5)c3)ccc2c1 [O-DEMETHYLATED ADAPALENE] |  | 98% | 73% |  | 26% | Activity [6]: 46%
10 | O=C(O)c1ccc2cc(-c3ccc(O)c([C@H]4CCC5CCCC[C@H]5C4)c3)ccc2c1 (some centres undefined) |  | 0% |  |  |  | 
11 | CC(=O)Nc1ccc(-c2ccc(/C=C/C(=O)O)cc2Cl)cc1C12CC3CC(CC(C3)C1)C2 |  |  |  |  |  | inhibition at 5 µM [7]: 8%; inhibition at 5 µM [8]: -5%; Activity [9]: 47%; Activity [10]: 25%; IC50 [11]: 5 µM; inhibition at 5 µM [12]: 13%; IC50 [13]: 4.55 µM; Activity [14]: 3%; IC50 [15]: > 5 µM; Activity [16]: 7%; IC50 [17]: > 5 µM; IC50 [18]: > 5 µM
12 | CC1(C)CC(c2cc(-c3ccc4cc(C(=O)O)ccc4c3)ccc2O)CC(C)(C)C1 | 50% | 60% | 26% | 0.5 µM | 10% | Activity [6]: 49%
13 | COc1cc(-c2ccc3cc(C(=O)O)ccc3c2)cc(C23CC4CC(CC(C4)C2)C3)c1O |  |  |  |  | 0% | 
14 | O=C(O)c1ccc2cc(-c3cc(C45CC6CC(CC(C6)C4)C5)ccc3O)ccc2c1 |  |  |  |  | 0% | 
15 | COc1ccc(-c2ccc3cc(C(=O)O)ccc3c2)cc1C12CC3CC(CC(C3)C1)C2 |  | 95% | 3% |  |  | 
16 | CC1(c2cc(-c3ccc(/C=C/C(=O)O)cc3Cl)ccc2O)CCCCC1 |  |  |  |  |  | inhibition at 5 µM [7]: 32%; inhibition at 5 µM [8]: 9%; Activity [10]: 0%; IC50 [11]: 8 µM; inhibition at 5 µM [12]: 63%; IC50 [13]: 6.4 µM; Activity [14]: 0%; IC50 [15]: 3.9 µM; Activity [16]: 0%; IC50 [17]: > 5 µM; IC50 [18]: > 5 µM
17 | Cc1cc(C)c(-c2cc(-c3ccc4cc(C(=O)O)ccc4c3C)ccc2O)c(C)c1 | 17% | 0% | 0% | > 0.5 µM |  | 

Row | Structure (SMILES) | inhibition at 72 h, 0.5 µM [1] | Activity [2] | Activity [3] | IC50 [4] | Activity [5] | further results
18 | CCCCC[C@@H]1CC2(c3cc(-c4ccc(/C=C/C(=O)O)cc4)ccc3O)CCC1CC2 |  | 0% | 0% |  |  | 
19 | COc1cc(-c2ccc3cc(C(=O)O)ccc3c2)ccc1C12CC3CC(CC(C3)C1)C2 |  | 0% |  |  |  | 
20 | CC1(C)CCC(C)(C)c2cc(-c3ccc4cc(C(=O)O)ccc4c3)c(CO)cc21 |  |  |  |  | 0% | 
21 | O=C(O)c1ccc2cc(-c3ccc(O)c(C4C5CC6CC(C5)CC4C6)c3)ccc2c1 (centres undefined) | 35% | 0% | 0% | > 0.5 µM |  | 
22 | COCCOCOc1ccc(-c2ccc3cc(C(=O)O)ccc3c2)cc1C12CC3CC(CC(C3)C1)C2 |  | 21% |  |  |  | 
23 | Nc1ccc(-c2ccc(/C=C/C(=O)O)cc2Cl)cc1C12CC3CC(CC(C3)C1)C2 |  |  |  |  |  | inhibition at 5 µM [7]: 79%; inhibition at 5 µM [8]: 61%; IC50 [19]: 9.3 µM; Activity [9]: 61%; Activity [10]: 50%; IC50 [11]: 1.3 µM; inhibition at 5 µM [12]: 45%; IC50 [13]: 1.83 µM; Activity [14]: 10%; IC50 [15]: 6 µM; IC50 [17]: 5 µM; IC50 [18]: 4 µM
24 | CC(C)=CCC/C(C)=C\Cc1cc(-c2ccc3cc(C(=O)O)ccc3c2)ccc1O |  | 0% |  |  |  | 
25 | O=C(O)c1ccc2cc(-c3ccc(O)c([C@@H]4CC[C@@H]5CCCC[C@H]5C4)c3)ccc2c1 | 0% | 0% |  | > 0.5 µM |  | 
26 | COc1ccc(C23CC4CC(CC(C4)C2)C3)cc1-c1ccc2cc(C(=O)O)ccc2c1 |  | 0% |  |  |  | 
27 | O=C(O)/C=C/c1ccc(-c2ccc(O)c(C3C4CC5CC(C4)CC3C5)c2)cc1 (centres undefined) |  | 90% | 2% |  | 20% | Activity [6]: 47%
28 | O=C(O)c1ccc2cc(-c3ccc(O)c([C@@H]4CCC[C@H]5CCCCC54)c3)ccc2c1 (some centres undefined) | 10% | 0% |  | > 0.5 µM |  | 
29 | O=C(O)c1ccc2cc(-c3cc(O)c(O)c(C45CC6CC(CC(C6)C4)C5)c3)ccc2c1 |  |  |  |  | 0% | 
30 | O=C(O)c1ccc2cc(-c3cc(O)cc(C45CC6CC(CC(C6)C4)C5)c3)ccc2c1 |  |  |  |  | 0% | 
31 | O=C(O)/C=C/c1ccc(-c2ccc(O)c(C34CC5CC(CC(C5)C3)C4)c2)cc1 [ADAROTENE] | 90% | 98% |  | 0.1 µM | 53% | Activity [6]: 58%
32 | Cc1c(-c2ccc(O)c(C34CC5CC(CC(C5)C3)C4)c2)ccc2cc(C(=O)O)ccc12 | 65% | 70% | 29% | 0.34 µM | 28% | Activity [6]: 43%
33 | CC1C2(c3cc(-c4ccc(/C=C/C(=O)O)cc4)ccc3O)CCC(C2)C1(C)C (centres undefined) |  | 2% | 2% | > 0.5 µM |  | growth inhibition (GI) ([1]; hmve, 72 h, 0.5 µM): 40%
